Test results taken from ChEMBL document CHEMBL1177770, “A rapid synthesis of lavendustin-mimetic small molecules by click fragment assembly” (Bioorg Med Chem Lett, 2010).
pIC50: −log10 of the molar value.

Experiments:
[1] = system: HCT-116; test: Growth inhibition of human HCT116 cells at 10 uM after 2 days by MTT assay; format: functional; conditions: HCT-116, 48 h
[2] = system: CCRF-CEM; test: Growth inhibition of human CCRF-CEM cells at 10 uM after 2 days by MTT assay; format: functional; conditions: 48 h
[3] = system: HCT-116; test: Growth inhibition of human HCT116 cells after 2 days by MTT assay; format: functional; conditions: HCT-116, 48 h
Procedure, shortened: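 HCT116 colorectal carcinoma cells from KCLB/ATCC were grown in RPMI 1640/DMEM with 10% heat-inactivated FBS at 37 °C and 5% CO₂. Cells were seeded at 5 × 10⁴ cells/ml and exposed in duplicate to a range of concentrations for two days. MTT dye was added for up to 4 h at 37 °C, formazan was solubilized overnight at room temperature, and A570 gave GI₅₀.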

[4] = system: CCRF-CEM; test: Growth inhibition of human CCRF-CEM cells after 2 days by MTT assay; format: functional; conditions: 48 h
[5] = system: HaCaT; test: Cytotoxicity against human HaCaT cells

## COc1cc(OC)cc(-c2cn(-c3ccc(O)c(C(=O)Nc4cccc(C(F)(F)F)c4)c3)nn2)c1
[1]
  inhibition at 10 µM: 62%
[2]
  inhibition at 10 µM: 73%
[3]
  GI50: 4.37 µM
[4]
  GI50: 6.41 µM

## COC(=O)c1cc(-n2cc(-c3ccc(OC)cc3)nn2)ccc1O
[1]
  inhibition at 10 µM: 6%
[2]
  inhibition at 10 µM: 16%

## COC(=O)c1cc(-n2cc(-c3ccccc3OC)nn2)ccc1O
[1]
  inhibition at 10 µM: 8%
[2]
  inhibition at 10 µM: 6%

## COC(=O)c1cc(-n2cc(-c3cccc(O)c3)nn2)ccc1O
[1]
  inhibition at 10 µM: 6%
[2]
  inhibition at 10 µM: 5%

## COc1ccc(OC)c(-c2cn(-c3ccc(O)c(C(=O)NCCc4ccc(F)cc4)c3)nn2)c1
[1]
  inhibition at 10 µM: 44%
[2]
  inhibition at 10 µM: 35%
[3]
  GI50: 13.6 µM
[4]
  GI50: 22.9 µM

## O=C(NCCc1ccc(F)cc1)c1cc(-n2cc(-c3cccc(O)c3)nn2)ccc1O
[2]
  inhibition at 10 µM: 35%
[3]
  GI50: > 100 µM
[4]
  GI50: 22.8 µM

## COc1ccc(-c2cn(-c3ccc(O)c(C(=O)NCCc4ccc(F)cc4)c3)nn2)cc1
[1]
  inhibition at 10 µM: 62%
[2]
  inhibition at 10 µM: 21%
[3]
  GI50: 12.5 µM
[4]
  GI50: > 100 µM

## COc1ccccc1-c1cn(-c2ccc(O)c(C(=O)NCCc3ccc(F)cc3)c2)nn1
[1]
  inhibition at 10 µM: 23%
[2]
  inhibition at 10 µM: 11%

## O=C(OCCCc1ccccc1)c1cc(-n2cc(-c3cccc(O)c3)nn2)ccc1O
[1]
  inhibition at 10 µM: 11%
[2]
  inhibition at 10 µM: 9%

## COC(=O)c1cc(-n2cc(-c3cc(OC)cc(OC)c3)nn2)ccc1O
[1]
  inhibition at 10 µM: 3%
[2]
  inhibition at 10 µM: 3%

## COc1ccc(OC)c(-c2cn(-c3ccc(O)c(C(=O)O)c3)nn2)c1
[2]
  inhibition at 10 µM: 9%

## COC(=O)c1cc(-n2cc(-c3cc(OC)ccc3OC)nn2)ccc1O
[1]
  inhibition at 10 µM: 6%
[2]
  inhibition at 10 µM: 3%

## COC(=O)c1cc(-n2cc(-c3cc(O)ccc3O)nn2)ccc1O
[1]
  inhibition at 10 µM: 15%
[2]
  inhibition at 10 µM: 52%
[3]
  GI50: > 100 µM
[4]
  GI50: 13.9 µM

## O=C(O)c1cc(-n2cc(-c3cccc(O)c3)nn2)ccc1O
[1]
  inhibition at 10 µM: 5%
[2]
  inhibition at 10 µM: 3%

## COc1ccc(-c2cn(-c3ccc(O)c(C(=O)O)c3)nn2)cc1
[1]
  inhibition at 10 µM: 8%
[2]
  inhibition at 10 µM: 9%

## COc1ccccc1-c1cn(-c2ccc(O)c(C(=O)O)c2)nn1
[1]
  inhibition at 10 µM: 4%
[2]
  inhibition at 10 µM: 9%

## O=C(NCCc1ccc(F)cc1)c1cc(-n2cc(-c3cc(O)ccc3O)nn2)ccc1O
[1]
  inhibition at 10 µM: 18%
[2]
  inhibition at 10 µM: 15%

## COc1ccc(-c2cn(-c3ccc(O)c(C(=O)Nc4cccc(C(F)(F)F)c4)c3)nn2)cc1
[1]
  inhibition at 10 µM: 9%
[2]
  inhibition at 10 µM: 12%

## COc1ccc(OC)c(-c2cn(-c3ccc(O)c(C(=O)OCCCc4ccccc4)c3)nn2)c1
[1]
  inhibition at 10 µM: 13%
[2]
  inhibition at 10 µM: 5%

## O=C(OCCCc1ccccc1)c1cc(-n2cc(-c3cc(O)ccc3O)nn2)ccc1O
[1]
  inhibition at 10 µM: 39%
[2]
  inhibition at 10 µM: 81%
[3]
  GI50: 20.4 µM
[4]
  GI50: 0.93 µM

## COc1cc(OC)cc(-c2cn(-c3ccc(O)c(C(=O)NCCc4ccc(F)cc4)c3)nn2)c1
[1]
  inhibition at 10 µM: 43%
[2]
  inhibition at 10 µM: 35%
[3]
  GI50: 16.1 µM
[4]
  GI50: > 100 µM

## COc1ccc(OC)c(-c2cn(-c3ccc(O)c(C(=O)Nc4cccc(C(F)(F)F)c4)c3)nn2)c1
[1]
  inhibition at 10 µM: 46%
[2]
  inhibition at 10 µM: 15%
[3]
  GI50: 12.9 µM
[4]
  GI50: > 100 µM

## O=C(Nc1cccc(C(F)(F)F)c1)c1cc(-n2cc(-c3cccc(O)c3)nn2)ccc1O
[1]
  inhibition at 10 µM: 25%
[2]
  inhibition at 10 µM: 13%

## COc1ccc(-c2cn(-c3ccc(O)c(C(=O)OCCCc4ccccc4)c3)nn2)cc1
[1]
  inhibition at 10 µM: 12%
[2]
  inhibition at 10 µM: 5%

## COc1ccccc1-c1cn(-c2ccc(O)c(C(=O)OCCCc3ccccc3)c2)nn1
[1]
  inhibition at 10 µM: 7%
[2]
  inhibition at 10 µM: 4%

## COc1cc(OC)cc(-c2cn(-c3ccc(O)c(C(=O)OCCCc4ccccc4)c3)nn2)c1
[1]
  inhibition at 10 µM: 19%
[2]
  inhibition at 10 µM: 8%

## COc1cc(OC)cc(-c2cn(-c3ccc(O)c(C(=O)O)c3)nn2)c1
[1]
  inhibition at 10 µM: 2%
[2]
  inhibition at 10 µM: 9%

## COc1ccccc1-c1cn(-c2ccc(O)c(C(=O)Nc3cccc(C(F)(F)F)c3)c2)nn1
[1]
  inhibition at 10 µM: 61%
[2]
  inhibition at 10 µM: 65%
[3]
  GI50: 7.92 µM
[4]
  GI50: 10.5 µM

## COc1cccc2c1C(=O)c1c(O)c3c(c(O)c1C2=O)C[C@@](O)(C(=O)CO)C[C@@H]3O[C@H]1C[C@H](N)[C@H](O)[C@H](C)O1 [DOXORUBICIN]
[3]
  GI50: 0.4 µM
[4]
  GI50: 0.02 µM

## O=C(O)c1cc(NCc2cc(O)ccc2O)ccc1O [LAVENDUSTIN C]
[5]
  pIC50: < 4.00
